ChEMBL document CHEMBL4725418, “Design, Synthesis, and Structure-Activity Relationship Studies of Dual Inhibitors of Soluble Epoxide Hydrolase and 5-Lipoxygenase” (J Med Chem, 2020)
Converted amounts (≈) assume the structure as drawn. The source made the active and inactive calls. The rule behind the calls is not given here.

How the values were obtained:
[1] = Half life in Swiss CD-1 mouse at 3 mg/kg, po administered as single dose by LC-MS analysis; format: ADME, organism-based; conditions: in vivo
How it was run: (§1)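 Male Swiss CD-1 mice received a single oral dose of 3 mg/kg in 1% methylcellulose/Tween80 (99:1); nine mice treated, three vehicle controls, three mice per time point. Serum analyzed by LC-MS for concentration–time profile.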

[2] = Cmax in Swiss CD-1 mouse at 3 mg/kg, po administered as single dose by LC-MS analysis; format: ADME, organism-based; set-up: route oral, dose 3 mg/kg; conditions: in vivo; how it was run: as §1
[3] = target: T1, Bifunctional epoxide hydrolase 2 (Homo sapiens, UniProt P34913); test: Inhibition of human sEH (1 to 555 residues) expressed in Escherichia coli BL21-(DE3) using PHOME substrate incubated for 30 to 45 mins by fluorescence based assay
T1 sequence (P34913 whole entry): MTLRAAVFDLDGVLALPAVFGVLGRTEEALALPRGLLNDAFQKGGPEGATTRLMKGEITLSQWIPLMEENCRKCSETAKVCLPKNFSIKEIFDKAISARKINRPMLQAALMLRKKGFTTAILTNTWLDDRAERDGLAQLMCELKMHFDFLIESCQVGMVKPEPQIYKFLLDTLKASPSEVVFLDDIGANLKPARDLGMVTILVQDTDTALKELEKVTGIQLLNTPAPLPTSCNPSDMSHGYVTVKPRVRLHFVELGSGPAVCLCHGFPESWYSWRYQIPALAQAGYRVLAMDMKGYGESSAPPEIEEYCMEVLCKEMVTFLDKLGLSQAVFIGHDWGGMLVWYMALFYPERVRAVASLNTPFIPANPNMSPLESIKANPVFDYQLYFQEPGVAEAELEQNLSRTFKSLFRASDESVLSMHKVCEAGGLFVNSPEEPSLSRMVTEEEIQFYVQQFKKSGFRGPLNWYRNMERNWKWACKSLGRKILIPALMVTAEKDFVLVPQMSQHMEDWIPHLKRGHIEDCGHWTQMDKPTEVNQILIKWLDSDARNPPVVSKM

[4] = target: T2, Polyunsaturated fatty acid 5-lipoxygenase (Homo sapiens, UniProt P09917); test: Inhibition of 5-LOX (unknown origin) expressed in Escherichia coli BL21-(DE3) pre-incubated for 15 mins before AA substrate addition and measured after 10 mins by HPLC/UV assay
T2 sequence (P09917 whole entry): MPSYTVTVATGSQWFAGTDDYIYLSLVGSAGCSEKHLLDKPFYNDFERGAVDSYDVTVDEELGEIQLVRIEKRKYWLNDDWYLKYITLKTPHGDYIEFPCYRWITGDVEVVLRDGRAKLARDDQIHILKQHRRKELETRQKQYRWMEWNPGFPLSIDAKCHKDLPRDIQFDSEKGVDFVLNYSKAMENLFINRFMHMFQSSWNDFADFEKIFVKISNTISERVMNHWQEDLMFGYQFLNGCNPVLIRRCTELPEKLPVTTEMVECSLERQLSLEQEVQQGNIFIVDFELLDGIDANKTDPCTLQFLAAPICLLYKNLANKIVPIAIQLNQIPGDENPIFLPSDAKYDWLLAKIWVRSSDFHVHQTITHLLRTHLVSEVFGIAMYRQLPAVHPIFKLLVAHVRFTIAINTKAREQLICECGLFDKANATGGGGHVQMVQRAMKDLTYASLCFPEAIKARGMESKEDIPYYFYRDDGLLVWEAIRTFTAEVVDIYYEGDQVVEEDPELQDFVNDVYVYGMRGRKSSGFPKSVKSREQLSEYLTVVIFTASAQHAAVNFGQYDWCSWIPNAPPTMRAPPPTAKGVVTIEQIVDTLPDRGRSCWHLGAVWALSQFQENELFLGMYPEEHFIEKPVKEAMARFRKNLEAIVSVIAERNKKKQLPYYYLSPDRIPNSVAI
How it was run: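 Recombinant 5-LOX activity measured with arachidonic acid as substrate; product formation monitored by HPLC. IC50 from at least three independent determinations (n ≥ 3), reported with 95% confidence interval.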

[5] = Metabolic stability in rat liver microsomes assessed as compound remaining after 60 mins; format: ADME, Microsome; conditions: read-out: Stabilty
How it was run: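 Compound incubated with rat liver microsomes for 60 min; percent parent compound remaining determined; n ≥ 3.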

[6] = Solubility in pH 7.4 DPBS buffer; format: physicochemical
[7] = target: T2, Polyunsaturated fatty acid 5-lipoxygenase; test: Inhibition of 5-LOX in human PMNL assessed as reduction in 5-HETE and LTB4 formation pre-incubated for 15 mins before addition of AA and A23187 and measured after 10 mins by HPLC/UV assay
[8] = T>IC50 in Swiss CD-1 mouse at 3 mg/kg, po administered as single dose by LC-MS analysis; format: ADME, organism-based; conditions: in vivo; how it was run: as §1
Mus musculus [9] = test: Anti-fibrotic activity in C57BL/6 mouse model of unilateral ureter obstruction-induced kidney inflammation and fibrosis assessed as inhibition of tubulo-interstitial fibrosis by measuring reduced fibrillar collagen at 3 mg/kg, ip dosed daily for 7 days by Sirius red staining method; format: functional, organism-based; conditions: time 7.0 day
How it was run: (§2)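 Mice with unilateral ureter obstruction to induce kidney inflammation and fibrosis, given compound or vehicle intraperitoneally. Ligated (UUO) and contralateral kidneys taken at day 7. Fibrosis read by AZAN and Sirius Red staining, with Sirius Red imaged under bright and polarized light. Macrophages detected by F4/80 staining, quantified as positive area. Col1a1, FN1, TNFα and Ccl2 mRNA measured in whole-kidney homogenates by real-time qRT-PCR normalized to GAPDH.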

Mus musculus [10] = test: Anti-fibrotic activity in C57BL/6 mouse model of unilateral ureter obstruction-induced kidney inflammation and fibrosis assessed as reduction in FN1 mRNA expression at 3 mg/kg, ip dosed daily for 7 days by real-time qPCR analysis; format: functional, organism-based; conditions: time 7.0 day; how it was run: as §2
Mus musculus [11] = test: Anti-inflammatory activity in C57BL/6 mouse model of unilateral ureter obstruction-induced kidney inflammation and fibrosis assessed as reduction in Ccl2 mRNA expression at 3 mg/kg, ip dosed daily for 7 days by real-time qPCR analysis; format: functional, organism-based; conditions: time 7.0 day; how it was run: as §2
Mus musculus [12] = test: Anti-inflammatory activity in C57BL/6 mouse model of unilateral ureter obstruction-induced kidney inflammation and fibrosis assessed as reduction in TNFalpha mRNA expression at 3 mg/kg, ip dosed daily for 7 days by real-time qPCR analysis; format: functional, organism-based; conditions: time 7.0 day; how it was run: as §2

half-life [1]: 1.3 h | Cmax [2]: 700 nM | IC50 [3]: 1.2 nM | IC50 [4]: 110 nM | remaining at 1 h [5]: 50% | solubility [6]: 3 µM (≈ 1.43 µg/mL) | IC50 [7]: 210 nM | T>IC50 [8]: 3 h
Structure (SMILES): C[C@H](C#Cc1cccc(C(=O)NCCC(c2ccc(F)cc2)c2ccc(F)cc2)c1)N(O)C(N)=O
Activity (Mus musculus [9]): Active | Activity (Mus musculus [10]): Active | Activity (Mus musculus [11]): Active | Activity (Mus musculus [12]): Active
